Experiments:
[1] = format: in vivo, Sprague-Dawley rats; details: single-dose group (voriconazole 30 mg/kg); vonoprazan 10 mg/kg oral; rats
[2] = biological target: vonoprazan metabolism in rat liver microsomes; assay: Inhibition of vonoprazan metabolism by voriconazole in rat liver microsomes; format: in vitro ADME; details: RLM; for mode of inhibition of vonoprazan metabolism: Lineweaver–Burk plot, Ki ≠ αKi
In short: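 Rat liver microsomes were prepared in-house and used at 0.44 mg/mL, with 1 mM NADPH in 100 mM potassium phosphate (pH 7.4) in a 200 µL volume. Test inhibitor was at 0, 1.5, 3, 6 and 12 μM and substrate at 5, 10, 20 and 40 μM. Incubation ran 50 min at 37°C, was stopped by −80°C cooling, then acetonitrile plus IS was added. Substrate was quantified by LC-MS/MS, with Lineweaver–Burk and secondary plots giving Ki and αKi.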

[3] = 0-12 μM voriconazole, 5-40 μM vonoprazan, Lineweaver–Burk secondary plot

Row | Compound | decrease of CLz/F compared with the control group [1] | Ki [2, 3] | αKi [2, 3] | mode of inhibition of vonoprazan metabolism [2] | mode of inhibition of vonoprazan metabolism ([2]; listed as voriconazole)
1 | CNCc1cc(-c2ccccc2F)n(S(=O)(=O)c2cccnc2)c1 [Vonoprazan, vonoprazan] | 2.7 fold | – | – | – | –
2 | C[C@@H](c1ncncc1F)[C@](O)(Cn1cncn1)c1ccc(F)cc1F [Voriconazole, voriconazole] | – | 2690 nM | 5.32 µM | mixed inhibition | mixed type
